Molecules are shown by their SMILES. Where a name gives a salt, the structure may show the parent alone.

One test relates to HeLa. Kind of test: Cytotoxicity against human HeLa cells after 72 hrs by MTT assay. Type of test: functional, cell-based. The method in brief: (§1)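 MTT colorimetric readout. DMSO stocks serially diluted in culture medium to final 50, 10, 2, 0.4, 0.08 and 0.016 μM, quadruplicate wells per concentration. Adriamycin as positive control. Inhibition rate computed from treated, control and blank OD. IC50 by nonlinear regression of logistic dose–response curves. Means ± SD of three independent experiments.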

The next test concerns MCF7. Kind of test: Cytotoxicity against human MCF7 cells after 72 hrs by MTT assay. Type of test: functional, cell-based. The following applies: MCF7, 72 h. The procedure, abridged: as §1
The next test has as its system A549. Kind of test: Cytotoxicity against human A549 cells after 72 hrs by MTT assay. Type of test: functional, cell-based. The following applies: A549, 72 h. The method in brief:
as §1

In another test the test system is Phytophthora litchii. Kind of test: Antifungal activity against Peronophythora litchii after 8 hrs by conidial germination assay. Type of test: functional, organism-based. The procedure, abridged:
(§2)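 Conidia from PDA cultures (P. litchii 7-day-old, F. verticillioides 3-day-old), diluted in half-strength PDB, counted and used immediately. Samples in DMSO as 2-fold series; final 0.625 to 80 μg/mL. Incubated 8 h at 30 °C, 150 rpm. Germination scored microscopically (germ tube ≥1.5× spore diameter), >200 conidia per replicate, triplicate. Thiram positive, DMSO negative control. IC50 from logistic nonlinear regression.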

The next test relates to Fusarium verticillioides. Put plainly: Antifungal activity against Fusarium verticillioides after 8 hrs by conidial germination assay. Type of test: functional, organism-based. The procedure, abridged: as §2

As to `COc1cc(O)c2c(c1)[C@H]1O[C@@H]1CC1=C(O)C(=O)C[C@H]1C[C@H](C)OC2=O`, the IC50 was more than 10 µM in the test on HeLa; more than 10 µM in the test on MCF7; more than 10 µM in the test on A549; more than 100 µM in the test with Phytophthora litchii; more than 100 µM in the test on Fusarium verticillioides.
In the case of `C[C@@H]1C[C@H]2O[C@@H]2/C=C\C=C\C(=O)Cc2cc(O)cc(O)c2C(=O)O1` [MONOCILLIN I], the IC50 in the test with HeLa is 2.7 µM; in the test on MCF7 it was 8.1 µM; in the test with A549 it was 2.6 µM; with Phytophthora litchii it was 7.9 µM; in the test with Fusarium verticillioides it was more than 100 µM.
On the same counts, the results for `C[C@@H]1C/C=C/CC[C@@H](O)CC(=O)Cc2cc(O)cc(O)c2C(=O)O1` are more than 10 µM, more than 10 µM, more than 10 µM, more than 100 µM and more than 100 µM.
Regarding `COc1cc(O)c2c(c1)[C@H]1O[C@@H]1CC1=C(O)C(=O)C[C@@H]1C[C@H](C)OC2=O`, the IC50 in the test on HeLa is more than 10 µM; in the test on MCF7, more than 10 µM; with A549, more than 10 µM; in the test with Phytophthora litchii it was more than 100 µM; with Fusarium verticillioides, more than 100 µM.
`C[C@@H]1C/C=C/CC/C=C/C(=O)Cc2cc(O)cc(O)c2C(=O)O1`: the IC50 with HeLa is 2.7 µM; in the test with MCF7, 4.1 µM; in the test with A549, 1.7 µM; in the test on Phytophthora litchii it was 9.8 µM; in the test on Fusarium verticillioides, more than 100 µM.
For `C[C@@H]1C/C=C/CC/C=C\C(=O)Cc2cc(O)cc(O)c2C(=O)O1`, the IC50 with HeLa was 3.6 µM; with MCF7, 1.7 µM; in the test on A549 it was 4.1 µM; with Phytophthora litchii, 9.2 µM; in the test on Fusarium verticillioides, more than 100 µM.
As for `CO[C@@H]1CC/C=C/C[C@@H](C)OC(=O)c2c(O)cc(O)cc2CC(=O)C1`, the IC50 in the test on HeLa is more than 10 µM; with MCF7 it was more than 10 µM; with A549 it was more than 10 µM; in the test with Phytophthora litchii, 19.3 µM; in the test on Fusarium verticillioides it was more than 100 µM.
Turning to `C[C@@H]1C[C@H]2O[C@@H]2CC/C=C/C(=O)Cc2cc(O)cc(O)c2C(=O)O1` [MONOCILLIN III], the IC50 with HeLa is 3.4 µM; with MCF7, more than 10 µM; in the test on A549, 2.1 µM; with Phytophthora litchii, 12 µM; with Fusarium verticillioides, more than 100 µM.
On to `C[C@@H]1C[C@H]2C=CC[C@H](CC(=O)Cc3cc(O)cc(O)c3C(=O)O1)O2`, for which the IC50 is 3.9 µM with HeLa; 4.9 µM in the test on MCF7; 4.1 µM in the test on A549; 41 µM in the test on Phytophthora litchii; more than 100 µM in the test with Fusarium verticillioides.
On to `C[C@H]1C/C=C/CC(=O)CC/C=C/c2cc(O)cc(O)c2C(=O)O1`, for which the IC50 is 3.6 µM with HeLa; 6.9 µM with MCF7; 3.9 µM in the test on A549; more than 100 µM with Phytophthora litchii; more than 100 µM in the test on Fusarium verticillioides.
Turning to `C[C@@H]1C[C@H]2O[C@@H]2/C=C\C=C\C(=O)Cc2c(Cl)c(O)cc(O)c2C(=O)O1` [RADICICOL], the IC50 is 0.1 µM in the test on HeLa; 0.4 µM with MCF7; 0.1 µM in the test on A549; 1.4 µM in the test on Phytophthora litchii; 8 µM with Fusarium verticillioides.
Regarding `C[C@@H]1Cc2ccccc2C(=O)Cc2cc(O)cc(O)c2C(=O)O1`, the IC50 with HeLa is more than 10 µM; with MCF7, more than 10 µM; in the test on A549, more than 10 µM; with Phytophthora litchii, more than 100 µM; in the test with Fusarium verticillioides it was more than 100 µM.
Regarding `C[C@@H]1C/C=C/CCCCC(=O)Cc2cc(O)cc(O)c2C(=O)O1` [MONOCILLIN IV], the IC50 in the test on HeLa was more than 10 µM; in the test on MCF7, 3.6 µM; in the test with A549, more than 10 µM; with Phytophthora litchii, 33.6 µM; in the test on Fusarium verticillioides it was more than 100 µM.
With `COc1cccc2c1C(=O)c1c(O)c3c(c(O)c1C2=O)C[C@@](O)(C(=O)CO)C[C@@H]3O[C@H]1C[C@H](N)[C@H](O)[C@H](C)O1` [DOXORUBICIN HYDROCHLORIDE], the IC50 in the test on HeLa turned out to be 0.3 µM; in the test with A549, 0.1 µM.
In the case of `CN(C)C(=S)SSC(=S)N(C)C` [THIRAM], the IC50 in the test on Phytophthora litchii was 4.6 µM; in the test on Fusarium verticillioides, 1.7 µM.
Regarding `COc1cc(O)c2c(c1)[C@H]1O[C@@H]1C[C@H](O)[C@H](O)C(=O)/C=C\C[C@H](C)OC2=O` [HYPOTHEMYCIN], the 50% inhibitory concentration (IC50) in the test with HeLa was determined as 1 µM; in the test with MCF7, 3.3 µM; with A549, 1 µM; with Phytophthora litchii, 1.9 µM; in the test on Fusarium verticillioides it was 1.1 µM.

The values are drawn from ChEMBL document CHEMBL4190289, “Antifungal and Cytotoxic β-Resorcylic Acid Lactones from a Paecilomyces Species” (J Nat Prod, 2017).
